This is an account of results in ChEMBL document CHEMBL1275312, “Synthesis of new pyrrolo[2,3-d]pyrimidine derivatives as antibacterial and antifungal agents” (2010).

Converted amounts (≈) assume the structure as drawn.

Common to all, as to type: functional
The subject of experiment [1] is Staphylococcus aureus. The experiment can be described thus: Antimicrobial activity against Staphylococcus aureus NCTC 7447 at 5 mg/ml after 24 hrs by agar well diffusion assay. Conditions: NCTC 7447, 24 h, read-out: IZ. Summed up:
(§1)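 Agar well diffusion against S. aureus NCTC-7447 and E. coli NCTC-10416 (maintained on Mueller-Hinton agar, 24 h, 37 ± 1 °C) and C. albicans ATCC-10145 (Sabouraud dextrose agar, 48 h, 28 ± 1 °C). Inocula: colonies suspended in 5 mL sterile saline. Wells pre-incubated 1 h in refrigerator, then incubated 24 h at 37 °C (bacteria) or 48 h at 28 °C (fungi). Inhibition zone diameter measured. DMSO blank.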
(Agar diffusion results depend on both activity and mobility in agar.)

Experiment [2] relates to Escherichia coli. The experiment can be described thus: Antimicrobial activity against Escherichia coli NCTC 10416 by twofold serial dilution method. Summed up: (§2)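 MIC by two-fold serial dilution, limited to compounds giving inhibition zones of at least 18 mm in the well diffusion screen. Strains: S. aureus NCTC-7447 and E. coli NCTC-10416 on Mueller-Hinton agar at 37 ± 1 °C; C. albicans ATCC-10145 on Sabouraud dextrose agar at 28 ± 1 °C. Inocula were colony suspensions in sterile saline. MIC taken as the lowest concentration (highest dilution) inhibiting growth.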

Experiment [3] relates to Staphylococcus aureus. Briefly: Antimicrobial activity against Staphylococcus aureus NCTC 7447 by twofold serial dilution method. The procedure, abridged:
as §2

The test system of a further experiment is Candida albicans. Briefly: Antimicrobial activity against Candida albicans ATCC 10145 at 5 mg/ml after 48 hrs by agar well diffusion assay. Conditions: ATCC 10145, 48 h, read-out: IZ. Summed up: as §1
For experiment [4], the system named is Escherichia coli. Briefly: Antimicrobial activity against Escherichia coli NCTC 10416 at 5 mg/ml after 24 hrs by agar well diffusion assay. The following applies: NCTC 10416, 24 h, read-out: IZ. Summed up:
as §1

As usually defined, the MIC is the smallest concentration in the dilution series that meets the test's criterion for growth inhibition. A higher MIC goes with a less susceptible organism. In the case of `Cc1nc(N)c2cc(-c3ccccc3)n(-c3ccccc3)c2n1`, the results for the zone of inhibition at 5000 µg/mL in the experiment with Staphylococcus aureus [1], in the experiment on Candida albicans and in the experiment on Escherichia coli [4] were 20 mm, 21 mm and 18 mm, respectively. Moreover, the figures for the minimal inhibitory concentration (MIC) against Escherichia coli [2] and in the experiment on Staphylococcus aureus [3] were 2500 µg/mL (≈ 8.32 mM) and 1250 µg/mL (≈ 4.16 mM), respectively.
